Data reported in PMC9804870 (Clinical Pharmacology in Drug Development, 2022).

Key:
BTK = conditions: cited from earlier work
Study 1 = format: in vivo; conditions: human, plasma, oral, 100 mg
In short: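 Healthy subjects, four-sequence crossover: 100 mg tablet or capsule fasted (>10 h). Period 3: tablet 30 min after high-fat meal (800–1000 calories), or fasted 2 h after 20 mg PPI following PPI 20 mg BID days −3 to −1. Plasma sampled predose to 24 h. Parent and metabolite by LC-MS/MS (1–1000, 5–5000 ng/mL). t½ noncompartmental (linear up log down).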

[1] = dose range of 75–250 mg; dose‐proportional; cited from earlier work
[2] = high permeability, low solubility; reduced solubility at higher pH; cited from earlier work
CYP3A = conditions: has been reported; ref not given; cited from earlier work
gastric pH = conditions: cited from earlier work

CC#CC(=O)NCCCC(=O)c1nc(-c2ccc(C(=O)Nc3ccccn3)cc2)c2c(N)nccn12 [ACP‐5862]
Potency with respect to BTK inhibition, less than acalabrutinib (BTK): 50%

CC#CC(=O)N1CCC[C@H]1c1nc(-c2ccc(C(=O)Nc3ccccn3)cc2)c2c(N)nccn12 [Acalabrutinib]
half-life (Study 1): 2 to 3 h
Dose linearity of pharmacokinetics [1]: linear pharmacokinetics
Biopharmaceutical Classification System class [2]: class II

COCCCOc1ccnc(C[S+]([O-])c2nc3ccccc3[nH]2)c1C (stereo not shown) [Rabeprazole]
CYP3A inhibition in vitro (CYP3A): weak inhibitor
Time needed to achieve maximum suppression of gastric pH (gastric pH): 3 days

COc1ccc2[nH]c([S+]([O-])Cc3ncc(C)c(OC)c3C)nc2c1 (stereo not shown) [omeprazole]
Time needed to achieve maximum suppression of gastric pH (gastric pH): 5 days
